This note sets out measurements from PubChem BioAssay.

Assay [1] can be described thus: S. cerevisiae growth inhibition in permissive medium (OD615), pilot counter-assay for S. cerevisiae lifespan shortening project, permissive growth control (AID 705;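 active = growth inhibition above 25% in both replicates, a cutoff set 3 SD above the mean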). Conditions: OD615, 24 h, at 10 µM, stronger effect = higher value. In short, it runs like this:
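System: S. cerevisiae with engineered DeaD lifespan system. Medium: SC raffinose/galactose permissive medium. Doses: single compound dose of 10 µM, 0.25% DMSO final. Schedule: 24 h exposure, 30 °C. Measured by: OD615 turbidity read. Read-out: growth inhibition.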

Assay [2] in a line: S. cerevisiae growth inhibition in restrictive medium, OD615, pilot screen, restrictive growth control, yeast lifespan reduction project (AID 706;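 active = growth inhibition above a set limit, 3 SD over mean compound inhibition, in both replicates, cut at about 43% in these data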;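 note: modified DeaD lifespan yeast strain shifted to restrictive glucose medium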). Conditions: OD615, 48 h, at 10 µM, stronger effect = higher value. In short, it runs like this:
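Assay system – genetically modified Saccharomyces cerevisiae, DeaD replicative lifespan assay strain · Medium – CSMM-D glucose medium · Doses – 10 µM compound, 0.25% DMSO · Times – 4 h pre-incubation, 48 h exposure at 30 °C · Signal – optical density at 615 nm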

Assay [3] can be described thus: doxorubicin toxicity protection in MRP-1 cells – H69AR cells, CellTiter-Glo, duplicate, MRP-1 activator project, pilot screen (AID 807).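 Note: compound pretreatment 18-22 h then 72 h combined with doxorubicin; 0% = doxorubicin alone and 100% = vehicle without doxorubicin.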 Particulars: H69AR viability with doxorubicin, CellTiter-Glo luminescence; at 10 µM; stronger effect = higher value. A general note: In ATP-based viability assays light output follows the ATP content of the culture.
Assay [4] is described as follows: viability of HCT116 without oncogenic beta-catenin – human colon tumor cells, pilot screen (AID 823;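 active = cell viability at or below a set limit in both duplicate runs, the limit being the all-compound median minus 4 SD, cut at about 23% in these data, passing the limit was not always enough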;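 note: 0% = wells killed by 20 µM Hyamine and 100% = untreated DMSO cell wells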). Conditions: HCT116 beta-catenin knockout viability, CellTiter-Glo, 60 h; at 10 µM; stronger effect = lower value.
Assay [5] can be described thus: viability of PTEN-null HCT116 cells – cell-based, HCT116 clonal line, CellTiter-Glo, pilot screen (AID 824;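 active = viability at or below 27.92% in each of two runs, the all-compound median minus 4 SD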;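 note: 0% = 20 µM Hyamine control and 100% = vehicle cell control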). Particulars: HCT116 PTEN-deleted viability, 60 h, at 10 µM, stronger effect = lower value.
Assay [6] can be described thus: RAM pathway blockade in budding yeast – dse1pr::URA3 reporter, 5-FOA selection, pilot screen (AID 869;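 active = inhibition over a set limit, the all-compound mean plus 3 SD, in both replicate runs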;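 note: 0% = DMSO wells with no growth and 100% = 10 µM 1-NA-PP1 with full growth; RAM network block rescues cells from 5-FOA so hits raise OD615 growth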). Particulars: S. cerevisiae dse1pr::URA3 5-FOA growth, OD615, 2 d; at 10 µM; stronger effect = higher value; strain carries analog-sensitive mutant Cbk1 kinase.
A short description of assay [7]: RAM signaling pathway blockade in yeast – S. cerevisiae, Pdr1DBD-CYC8 efflux-inhibited sensitized strain, primary screen (AID 1298;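 active = RAM network inhibition above 8.4% in each of two replicates, 3 SD over the compound average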;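 note: 0% = DMSO untreated cells without growth and 100% = 10 µM 1-NA-PP1 full growth; higher means more yeast growth rescued from 5-FOA killing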). Conditions: S. cerevisiae cbk1-as DSE1-URA3 strain, 5-FOA growth OD615, 2 d; at 50 µM; stronger effect = higher value.

What is called viability is a read-out of living cells in per cent, often relative to untreated cells. In general, inhibition refers to the drop in the measured response relative to a control, in per cent.

Values without a mark were called inactive. Inconclusive results are not listed. Active and inactive are the calls of the source.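 Rule for the calls, unless noted: active = viability increase at or above a cutoff of the median across tested compounds plus 3 SD (cut at about 8.5% in these data, passing the limit was not always enough); inconclusive = some gains above the cutoff, reason not given; inactive = the rest.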

`Cc1ccc(Cn2nnc3c(=O)n(CC(=O)c4ccccc4)cnc32)cc1`: the growth inhibition in assay [1] is -5.55%; in assay [2], -9.49%. Moreover, the viability increase in assay [3] is -2.92%. Besides, the viability in assay [4] is 96.7%; in assay [5], 91.5%. In addition, the inhibition in assay [6] was 3.42%. Further, the RAM network inhibition in assay [7] was 5.01%.

With `O=C(c1ccc2c(c1)C(=O)N(Cc1ccco1)C2O)N1CCOCC1` (stereo not drawn), the results for the growth inhibition in assay [1] and in assay [2] were 1% and -5.05%, respectively. For the same compound, the viability increase in assay [3] is -2.58%. Moreover, the viability in assay [4] was 109%; in assay [5], 98.3%. Moreover, the inhibition in assay [6] is 2.12%. The RAM network inhibition in assay [7] was 1.94%.

Consider `COc1cccc(C2NC(C)(C(=O)O)C3C(=O)N(C(C)C)C(=O)C23)c1O` (stereo not drawn), for which the growth inhibition is 2.59% in assay [1] and 1.56% in assay [2]. Moreover, the viability increase in assay [3] was -1.19%. Also, the figures for the viability in assay [4] and in assay [5] were 91.5% and 91.3%, respectively. The inhibition in assay [6] was 1.82%. Further, the RAM network inhibition in assay [7] is 2.7%.

On to `CC(C)n1c(CCC(=O)O)ccc1-c1ccccc1`, for which the growth inhibition in assay [1] is 3.21%; in assay [2], 4.49%. For the same compound, the viability increase in assay [3] is -0.71%. Also, the viability in assay [4] is 96%; in assay [5], 101%. The inhibition in assay [6] was 0.285%. Moreover, the RAM network inhibition in assay [7] was 1.3%.

Consider `O=C(CC(=O)N1CCN(c2ccccn2)CC1)Nc1ccc2nc3n(c(=O)c2c1)CCCCC3`, for which the growth inhibition in assay [1] was -3.13%; in assay [2], -3.46%. Moreover, the viability increase in assay [3] is 0.08%. In addition, the viability is 101% in assay [4] and 100% in assay [5]. Also, the inhibition in assay [6] was 0.87%. In assay [7], the RAM network inhibition is 2.7%.

As to `Cc1cccc(NC(=O)Nc2ccc(C#N)cc2)n1`, the growth inhibition in assay [1] is -15.2%; in assay [2] it was -6.73%. Besides, the viability increase in assay [3] is -5.92%. Also, the viability in assay [4] is 18.1% (active); in assay [5], 17.4% (active). In addition, in assay [6], the inhibition is -0.505%. Further, the RAM network inhibition in assay [7] is 3.51%.

In the case of `CCOc1ccccc1NC(=O)CSc1nnc(Cn2c(=O)sc3ccccc32)n1C`, the growth inhibition in assay [1] is -8.96%; in assay [2], 9.08%. In assay [3], the viability increase was -2.73%. For the same compound, the viability in assay [4] is 91.5%; in assay [5], 92%. For the same compound, the inhibition in assay [6] is 1.48%. The RAM network inhibition in assay [7] was 2.49%.

As for `COc1ccccc1NC(=O)NCCN1C(=O)C2C3C=CC(C3)C2C1=O` (stereo not drawn), the growth inhibition in assay [1] was -16.2%; in assay [2] it was -7.88%. Moreover, the viability increase in assay [3] is -0.36%. Also, the viability is 106% in assay [4] and 105% in assay [5]. In assay [6], the inhibition is 1.71%. Moreover, the RAM network inhibition in assay [7] was 5.38%.

In the case of `O=C1c2ccccc2C(=O)N1CCc1nc2ccccc2c(=O)n1Cc1ccco1`, the results for the growth inhibition in assay [1] and in assay [2] were -8.88% and -1.42%, respectively. The viability increase in assay [3] is -3.47%. Moreover, the viability in assay [4] was 89.7%; in assay [5] it was 88.6%. For the same compound, the inhibition in assay [6] was 1.29%. For the same compound, the RAM network inhibition in assay [7] is 1.59%.

Regarding `CCC(=O)NC(c1ccccc1)c1nc2ccccc2[nH]1` (stereo not drawn), the growth inhibition in assay [1] is -12.9%; in assay [2], -14.2%. Also, the viability increase in assay [3] is -0.96%. In addition, the viability is 100% in assay [4] and 97.4% in assay [5]. Also, in assay [6], the inhibition is 1.48%. Also, in assay [7], the RAM network inhibition is 0.62%.

Consider `Cn1nnnc1SCc1nc2ccccc2[nH]1`, for which the growth inhibition in assay [1] was -7.39%; in assay [2], -5.67%. In addition, the viability increase in assay [3] is 0.69%. Moreover, the viability was 101% in assay [4] and 102% in assay [5]. For the same compound, in assay [6], the inhibition was 0.215%. Moreover, in assay [7], the RAM network inhibition is 3.43%.

Turning to `O=C(NCCn1ccc2ccccc21)c1ccc2c(c1)OCO2`, the results for the growth inhibition in assay [1] and in assay [2] were -2.72% and -4.68%, respectively. Also, the viability increase in assay [3] was 0.1%. The viability is 101% in assay [4] and 94.4% in assay [5]. Besides, the inhibition in assay [6] is 0.58%. Also, the RAM network inhibition in assay [7] was 6.97%.

Consider `CN=C(NC)SC1CC(=O)N(c2ccccc2)C1=O` (stereo not drawn), for which the values for the growth inhibition in assay [1] and in assay [2] were -8.98% and -4.91%, respectively. In assay [3], the viability increase was 1.47%. For the same compound, the viability in assay [4] is 109%; in assay [5], 101%. Also, the inhibition in assay [6] was 0.305%. In addition, the RAM network inhibition in assay [7] is 1.02%.

With `CCOC(=O)C1=C(C)NC(=O)CC1c1cc2c(cc1Br)OCO2` (stereo not drawn), the growth inhibition in assay [1] is 1.83%; in assay [2], -5.8%. In assay [3], the viability increase was -4.4%. Besides, the viability in assay [4] is 96.6%; in assay [5], 90.6%. Besides, in assay [6], the inhibition is 1.44%. Further, the RAM network inhibition in assay [7] is 6.81%.

In the case of `O=C(NCCN1CCOCC1)c1ccc2c(c1)ncn2C1CCCC1`, the growth inhibition in assay [1] is -10%; in assay [2] it was 5.44%. Also, the viability increase in assay [3] was -0.55%. For the same compound, the viability in assay [4] is 106%; in assay [5] it was 105%. For the same compound, the inhibition in assay [6] was 1.44%. Besides, in assay [7], the RAM network inhibition was 4.43%.

With `CCOC(=O)c1sc(NC(=O)c2cc(S(=O)(=O)N3CCOCC3)ccc2C)nc1C`, the growth inhibition in assay [1] is -4.69%; in assay [2] it was -10.3%. Besides, the viability increase in assay [3] was -2.11%. For the same compound, the values for the viability in assay [4] and in assay [5] were 92.3% and 86.6%, respectively. Also, in assay [6], the inhibition was 0.57%. Also, the RAM network inhibition in assay [7] was 6.77%.

Take `COc1ccc(N2Cc3cccc(C(=O)N4CCN(C(=O)c5ccco5)CC4)c3C2=O)cc1`: the growth inhibition in assay [1] was 3.88%; in assay [2], 11.3%. Besides, the viability increase in assay [3] was -1.86%. Moreover, the results for the viability in assay [4] and in assay [5] were 99.3% and 91%, respectively. The inhibition in assay [6] was 2.62%. The RAM network inhibition in assay [7] was 3.36%.

`O=C(Oc1ccnc2cc(Cl)ccc12)N1CCOCC1`: the results for the growth inhibition in assay [1] and in assay [2] were -4.51% and 5.71%, respectively. In addition, the viability increase in assay [3] was -3.29%. The viability was 87.3% in assay [4] and 87.8% in assay [5]. Also, the inhibition in assay [6] is 1.1%. In addition, the RAM network inhibition in assay [7] was 7.61%.

In the case of `C=CCn1c(-c2ccco2)n[nH]c1=S`, the values for the growth inhibition in assay [1] and in assay [2] were 2.98% and -4.35%, respectively. In addition, the viability increase in assay [3] was -1.3%. For the same compound, the viability in assay [4] was 110%; in assay [5], 97.6%. Further, in assay [6], the inhibition was 1.58%. For the same compound, the RAM network inhibition in assay [7] is 2.89%.

With `O=C(CSc1nc2ncccc2[nH]1)NCc1ccccc1`, the results for the growth inhibition in assay [1] and in assay [2] were 0.36% and 13.3%, respectively. Moreover, the viability increase in assay [3] was -0.06%. Also, the values for the viability in assay [4] and in assay [5] were 101% and 86.9%, respectively. The inhibition in assay [6] is 3.13%. Besides, in assay [7], the RAM network inhibition is 3.93%.

On to `C=CCN1C(=O)C2C(C(=O)NC)C3(C)C=CC2(O3)C1C(=O)NCc1ccc(OC)cc1` (stereo not drawn), for which the growth inhibition in assay [1] was -5.37%; in assay [2], 3.69%. Also, in assay [3], the viability increase is 1.33%. Also, the results for the viability in assay [4] and in assay [5] were 103% and 99.9%, respectively. The inhibition in assay [6] was 0.89%. Besides, the RAM network inhibition in assay [7] is 0.49%.

On to `CC(C)(C)SCCNS(=O)(=O)c1ccc(F)cc1`, for which the growth inhibition in assay [1] was -4.57%; in assay [2] it was 3.38%. In assay [3], the viability increase was 0.35%. Further, the viability in assay [4] was 94.2%; in assay [5] it was 89.5%. The inhibition in assay [6] was 0.725%. Also, the RAM network inhibition in assay [7] was 0.56%.

As to `COc1cccc(-c2nnc(SCC(=O)N3CC(C)CC(C)C3)o2)c1` (stereo not drawn), the growth inhibition in assay [1] is -6.77%; in assay [2] it was -0.75%. The viability increase in assay [3] was -3.25%. Also, the viability in assay [4] was 98%; in assay [5], 90.5%. Besides, the inhibition in assay [6] was 0.535%. Besides, the RAM network inhibition in assay [7] is 0.7%.

As for `CSc1ncccc1C(=O)OCC(=O)c1cc2ccccc2o1`, the growth inhibition was -12.5% in assay [1] and -20.7% in assay [2]. Also, the viability increase in assay [3] is 0.25%. Besides, the viability in assay [4] was 85%; in assay [5], 93.7%. Besides, the inhibition in assay [6] is 3.42%. Besides, the RAM network inhibition in assay [7] was 4.75%.
